Experimental findings from ChEMBL document CHEMBL1933059, “Imidazo [4,5f][1,10] phenanthroline derivatives as inhibitor of c-myc gene expression in A549 cells via NF-κB pathway” (Bioorg Med Chem Lett, 2012) are described below.

For orientation: IC50 means the concentration that gives 50% inhibition.

Structures are written as SMILES.

Experiment [1] concerns A549. Description: Cytotoxicity against human A549 cells after 72 hrs by MTT assay. It is filed as functional, cell-based. The settings on record: A549, 72 h. The gist of the method: (§1)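 MTT growth-inhibition assay; IC50 values given as mean ± SD of triplicates.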
Background: Tetrazolium assays rely on reduction of a dye to a coloured formazan, in cell work by metabolically active cells.

Experiment [2] deals with A-375. Description: Cytotoxicity against human A375 cells after 72 hrs by MTT assay. It is filed as functional, cell-based. The following applies: A-375, 72 h. The gist of the method: as §1
The test system of experiment [3] is Bel-7402. Description: Cytotoxicity against human Bel7402 cells after 72 hrs by MTT assay. The following applies: Bel-7402, 72 h. Format: functional, cell-based. The gist of the method: as §1
Experiment [4] concerns HepG2. Description: Cytotoxicity against human HepG2 cells after 72 hrs by MTT assay. Format: functional, cell-based. The following applies: HepG2, 72 h. Put shortly:
as §1

Experiment [5] is described as follows: Cytotoxicity against human HO8910 cells after 72 hrs by MTT assay. Format: functional, cell-based. The following applies: HO-8910, 72 h. Put shortly:
as §1

Experiment [6] in a line: Cytotoxicity against human CNE1 cells after 72 hrs by MTT assay. The settings on record: CNE. It is filed as functional, cell-based. Put shortly:
as §1

The subject of experiment [7] is A549. Briefly: Induction of apoptosis in human A549 cells at 1 uM after 24 hrs by annexinV-propidium iodide staining-based flow cytometric analysis (reference value: 10.81%). Format: functional. A general note: Flow cytometry measures light scatter and fluorescence of single cells or particles in a stream.
The subject of experiment [8] is A549. Description: Induction of apoptosis in human A549 cells at 2.5 uM after 24 hrs by annexinV-propidium iodide staining-based flow cytometric analysis (reference value: 10.81%). Format: functional.
Experiment [9] has as its system A549. Briefly: Induction of apoptosis in human A549 cells at 5 uM after 24 hrs by annexinV-propidium iodide staining-based flow cytometric analysis (reference value: 10.81%). It is filed as functional.
Experiment [10] deals with A549. Description: Induction of IkappaBalpha protein expression in human A549 cells after 24 hrs by Western blot analysis. Format: functional, cell-based. The gist of the method:
(§2)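 A549 cells treated at 1, 2.5 and 5 μM. Timepoints: IκBα 24 h, p65 24 h, c-myc 24 and 48 h. Total cell lysates resolved on 10% polyacrylamide gels and immunoblotted with protein-specific antibodies. β-actin and GAPDH serve as internal controls. Mean ± SD of triplicates.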
A general note: In western blotting, separated proteins are transferred to a membrane and probed.

Experiment [11] has as its system A549. Briefly: Inhibition of NFkappa B in human A549 cells assessed as decrease in c-myc protein expression after 24 to 48 hrs by Western blot analysis. Format: cell-based. Put shortly: as §2
Experiment [12] relates to A549. Briefly: Inhibition of NFkappa B in human A549 cells assessed as decrease in c-myc protein expression at 1 to 5 uM by Western blot analysis. Format: cell-based. The following applies: TDE = time-dependent effect. Put shortly:
as §2

The test system of experiment [13] is A549. Briefly: Inhibition of NFkappa B in human A549 cells assessed as down regulation of NF-kappaB p65 protein expression after 24 hrs by Western blot analysis. It is filed as cell-based. Put shortly: as §2
Experiment [14] has as its system A549. Briefly: Inhibition of NFkappa B in human A549 cells assessed as down regulation of NF-kappaB p65 protein expression at 1 to 5 uM by Western blot analysis. Format: cell-based. The settings on record: TDE = time-dependent effect. The gist of the method: as §2
In experiment [15] the test system is A549. Description: Down regulation of c-myc gene expression in human A549 cells after 24 to 48 hrs by qRT-PCR analysis. It is filed as functional, cell-based.

The molecule `FC(F)(F)c1ccc(-c2nc3c4cccnc4c4ncccc4c3[nH]2)cc1` yielded a half-inhibitory concentration (IC50) in experiment [1] of 1730 nM.

In experiment [1], `CCCOc1ccc(-c2nc3c4cccnc4c4ncccc4c3[nH]2)cc1` yielded an IC50 of 18000 nM.

With `Brc1ccc(-c2nc3c4cccnc4c4ncccc4c3[nH]2)cc1`, the half-maximal inhibitory concentration (IC50) in experiment [1] worked out at 850 nM; in experiment [2], 980 nM; in [3], 5800 nM; in experiment [4], 4300 nM; in experiment [5], 1560 nM; in [6], 1200 nM. Also, the Activity in experiment [7] is 35.26%; in [8], 43.26%; in [9] it was 50.94%; in experiment [10], “Dose-dependent effect”; in experiment [15], “Dose-dependent effect”. For the same molecule, the inhibition result was “Dose-dependent effect” in experiment [11], “tde” in experiment [12], “Dose-dependent effect” in experiment [13] and “tde” in experiment [14].

Molecule `CCCCOc1ccc(-c2nc3c4cccnc4c4ncccc4c3[nH]2)cc1` registered an IC50 in experiment [1] of 35500 nM.

The molecule `CCOc1ccc(-c2nc3c4cccnc4c4ncccc4c3[nH]2)cc1` displayed an IC50 in [1] of 1960 nM.

Regarding `CC(C)Oc1ccc(-c2nc3c4cccnc4c4ncccc4c3[nH]2)cc1`, inhibition in experiment [1] was half-maximal at 31900 nM (IC50).

In [1], `COc1ccc(-c2nc3c4cccnc4c4ncccc4c3[nH]2)cc1` came in with an IC50 of 1360 nM.

In turn, `Cc1ccc(-c2nc3c4cccnc4c4ncccc4c3[nH]2)cc1` displayed a concentration for half-maximal inhibition (IC50) in [1] of 1330 nM.

Molecule `Clc1ccc(-c2nc3c4cccnc4c4ncccc4c3[nH]2)cc1` registered an IC50 in [1] of 1060 nM.

With `Fc1ccc(-c2nc3c4cccnc4c4ncccc4c3[nH]2)cc1`, inhibition in experiment [1] was half-maximal at 1090 nM (IC50).
